Reference: ChEMBL document CHEMBL3271965, “Synthesis and anti-DNA -virus activity of the 5'-monophosphate and the cyclic 3',5'-monophosphate of 9-(beta-D-xylofuranosyl) guanine” (J Med Chem, 1976)
Values after ≈ are worked out from the molar mass of the structure shown. Active and inactive are the calls of the source. The rule behind the calls is not given here.

Legend:
Human alphaherpesvirus 2 = test: Antiviral activity against Herpesvirus 2 infected in human KB cells assessed as virus-induced cytopathic effect after 72 hrs; format: functional, organism-based
In short: (§1)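 KB (human nasopharyngeal carcinoma) monolayers, 18-24 h old, infected with 320 CCID₅₀ of herpes virus type 1 or type 2. Compound added within 15 min at half-log dilutions from 1000 to 1 μg/ml. Incubated 72 h at 37°. CPE scored microscopically 0-4. Virus rating is the summed (virus control − treated) CPE differences across drug levels, halved at levels showing partial toxicity.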

[1] = Cytotoxicity against human KB cells after 72 hrs; format: cell-based
Vaccinia virus = test: Antiviral activity against Vaccinia virus infected in human KB cells assessed as virus-induced cytopathic effect after 72 hrs; format: functional, organism-based; details: Orthopoxvirus vaccinia
Human alphaherpesvirus 1 [2] = test: Antiviral activity against Herpesvirus 1 infected in human KB cells assessed as virus-induced cytopathic effect after 72 hrs; format: functional; details: Human alphaherpesvirus 1, 72 h; in short: as §1
Human alphaherpesvirus 1 [3] = test: Antiviral activity against Herpesvirus 1 123 infected in Swiss mouse assessed as increase in survival at MTD, ic administered as single dose 6 hrs post infection relative to control; format: functional, organism-based
In short: (§2)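 18-20-g Swiss mice inoculated intracerebrally with an LD₇₅ of herpes virus type 1 strain 123 to induce encephalitis. One intracerebral drug treatment given 6 h after virus inoculation. Survivors counted against untreated infected controls.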

Mus musculus = test: Toxicity in Swiss mouse assessed as weight loss at 52 mg/kg/day, ip; format: organism-based; design: route intraperitoneal; details: in vivo
In short: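 Uninfected toxicity-control Swiss mice (18-20 g) dosed intraperitoneally b.i.d. ×9 at 104 or 52 mg/kg/day, in parallel with the infected groups. Body weight and survivors/total recorded.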

Human alphaherpesvirus 1 [4] = test: Antiviral activity against Herpesvirus 1 123 infected in Swiss mouse assessed as increase in survival at 0.31 to 1.25 mg/kg, ic administered as single dose 6 hrs post infection relative to control; format: functional, organism-based; in short: as §2
Human alphaherpesvirus 1 [5] = test: Antiviral activity against Herpesvirus 1 123 infected in Swiss mouse assessed as increase in survival time at 26 mg/kg/day, ip relative to control; format: functional, organism-based
In short: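 Dosed intraperitoneally b.i.d. for 9 days, starting 4 h after virus inoculation. Infected animals were compared with saline controls. Survival time was assessed by t test.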

[6] = Therapeutic index, ratio of MTD for Swiss mouse to MID for Herpesvirus 1 123 infected in Swiss mouse; details: read-out: TI
In short: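 Therapeutic index = maximum tolerated dose / minimum inhibitory dose, based on survivors/total among treated infected mice. The ic regimen was a single MTD dose at 6 h post-inoculation. The ip regimen was b.i.d. ×9 from 4 h. Uninfected toxicity controls were run alongside.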

Human alphaherpesvirus 1 [7] = test: Antiviral activity against Herpesvirus 1 123 infected in Swiss mouse assessed as increase in survival at 52 mg/kg/day, ip; format: functional, organism-based
In short: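 Encephalitis induced in 18-20-g Swiss mice by intracerebral LD₇₅ of herpes virus type 1 strain 123. Drug given intraperitoneally b.i.d. ×9 starting 4 h post-inoculation at 104, 52 or 26 mg/kg/day, with saline controls. Survivors/total compared by Fisher's exact test; survival time compared by t test.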

SMILES	Activity (Human alphaherpesvirus 2)	MCC at 72 h [1]	Activity (Vaccinia virus)	MIC (Human alphaherpesvirus 1 [2])	Activity (Human alphaherpesvirus 1 [3])	Activity (Mus musculus)	Activity (Human alphaherpesvirus 1 [4])	Survival (Human alphaherpesvirus 1 [5])	selectivity ratio [6]	Activity (Human alphaherpesvirus 1 [7])
Nc1nc(O)c2ncn([C@@H]3O[C@H](COP(=O)(O)O)[C@H](O)[C@H]3O)c2n1	Active	3.2 µg/mL	inactive	10 mg/L (≈ 27.5 µM)	Active					
Nc1nc2c(ncn2[C@@H]2O[C@@H]3COP(=O)(O)O[C@@H]3[C@H]2O)c(=O)[nH]1	Active	32 µg/mL	inactive	32 mg/L (≈ 92.7 µM)	Active	Toxic	Active	Active	≥ 4	Active
Nc1nc2c(ncn2[C@@H]2O[C@H](CO)[C@H](O)[C@H]2O)c(=O)[nH]1		10 µg/mL								
Nc1ncnc2c1ncn2[C@@H]1O[C@H](CO)[C@@H](O)[C@@H]1O [VIDARABINE]	Active	3.2 µg/mL	Active	3.2 mg/L (≈ 12 µM)	Active					
Nc1nc(O)c2ncn([C@@H]3O[C@H](CO)[C@H](O)[C@H]3O)c2n1	Active		inactive	10 mg/L (≈ 35.3 µM)	Active					
